{"data": "Published values of several laboratories", "PRMT3": "Protein arginine N-methyltransferase 3 (PRMT3, Homo sapiens, UniProt O60678)", "PTK2": "Focal adhesion kinase 1 (PTK2, Homo sapiens, UniProt Q05397)", "MAOA": "Amine oxidase [flavin-containing] A (MAOA, Homo sapiens, UniProt P21397)", "note": "Lines come from different studies, so protocols differ."}
{"Compound": "O=C(O)CCc1nc(-c2ccccc2)c(-c2ccccc2)o1", "target": "Solute carrier family 22 member 6 (SLC22A6, Homo sapiens, UniProt Q4U2R8)", "read-out": "transporter uptake", "mode": "inhibitor", "IC50": "0.891 µM"}
{"Compound": "CCCCN1/C(=C/C=C(Br)/C=C/C2=[N+](CCCC)c3ccc(Br)cc3C2(C)C)C(C)(C)c2cc(Br)ccc21", "target": "PRMT3", "read-out": "enzyme activity", "mode": "inhibitor", "method": "radiometric", "IC50": "4.09 µM"}
{"Compound": "C[C@@H]1C[C@@H](O)/C=C/C=C\\CC(=O)Cc2c(Cl)c(O)cc(O)c2C(=O)O1", "target": "Mitogen-activated protein kinase kinase kinase 7 (MAP3K7, Homo sapiens, UniProt O43318)", "read-out": "enzyme activity", "mode": "inhibitor", "method": "ATP luminescence", "IC50": "> 10 µM"}
{"Compound": "CCOC(F)(F)c1nnc2cnc(-c3cnc(OCC(F)(F)F)c(F)c3)cn12", "target": "Sodium channel protein type 1 subunit alpha (SCN1A, Homo sapiens, UniProt P35498)", "read-out": "ion current", "mode": "inhibitor", "method": "patch clamp", "IC50": "0.683 µM"}
{"Compound": "CN(C)CCCN1c2ccccc2CCc2ccc(Cl)cc21", "target": "Glutathione reductase, mitochondrial (GSR, Homo sapiens, UniProt P00390)", "read-out": "enzyme activity", "mode": "inhibitor", "method": "absorbance", "IC50": "> 100 µM"}
{"Compound": "Nc1ncnc2c1ncn2[C@@H]1O[C@H](CSCCNC(=O)Nc2ccc(F)cc2)[C@@H](O)[C@H]1O", "target": "PRMT3", "read-out": "enzyme activity", "mode": "inhibitor", "method": "fluorescence", "IC50": "2 µM"}
{"Compound": "CCOc1ccc2c(-c3cc(C)nc(Nc4cc(OC)cc(C(F)(F)F)c4)n3)cnn2n1", "target": "Homeodomain-interacting protein kinase 4 (HIPK4, Homo sapiens, UniProt Q8NE63)", "read-out": "enzyme activity", "mode": "inhibitor", "IC50": "> 10 µM"}
{"Compound": "COc1cc(C(=O)O)ccc1O[C@@H]1O[C@H](CO)[C@@H](O)[C@H](O)[C@H]1O", "target": "L-lactate dehydrogenase A chain (LDHA, Homo sapiens, UniProt P00338)", "read-out": "enzyme activity", "mode": "inhibitor", "pH": "pH 7.4", "IC50": "> 500 µM"}
{"Compound": "CCN(CC)CCCOc1cc2cc3c(cc2c2nc(OC)c4cc(OC)c(OC)cc4c12)OCO3", "target": "Tyrosyl-DNA phosphodiesterase 1 (TDP1, Homo sapiens, UniProt Q9NUW8)", "read-out": "enzyme activity", "mode": "inhibitor", "IC50": "5.5 to 13 µM"}
{"Compound": "O=c1oc(Cl)c(Cl)c2ccccc12", "target": "Rhomboid protease AarA (Providencia stuartii, UniProt P46116)", "read-out": "enzyme activity", "mode": "inhibitor", "IC50": "54 µM"}
{"Compound": "C[C@H](NC(=O)[C@@H](c1cccnc1)N(C(=O)CCl)c1ccc(-n2cccc2)cc1)c1ccccc1", "target": "Replicase polyprotein 1ab, main protease (rep, Severe acute respiratory syndrome coronavirus 2, UniProt P0DTD1)", "read-out": "enzyme activity", "mode": "inhibitor", "method": "FRET", "IC50": "0.05 µM"}
{"Compound": "Nc1ncnc2c1ncn2[C@@H]1O[C@H](CSCCNC(=O)NCc2ccc(F)cc2)[C@@H](O)[C@H]1O", "target": "PRMT3", "read-out": "enzyme activity", "mode": "inhibitor", "method": "fluorescence", "IC50": "5.9 µM"}
{"Compound": "C=CC(=O)Nc1cc(Nc2nccc(Nc3cc(Cl)c(F)cc3C(C)(C)O)n2)c(OC)cc1N1CC[C@@H](N(C)C)C1", "target": "PTK2", "read-out": "enzyme activity", "mode": "inhibitor", "notes": "with preincubation", "IC50": "0.255 µM"}
{"Compound": "CCn1ncc2c1-c1cnc(N)c(c1)O[C@H](C)c1cc(F)ccc1-c1nn(C)nc1C2", "target": "PTK2", "read-out": "enzyme activity", "mode": "inhibitor", "method": "radiometric", "IC50": "0.011 µM"}
{"Compound": "CC(C)(C)n1nc(-c2cnc3cc(OC4CC4)ccc3c2)c(C(N)=O)c1N", "target": "Receptor-interacting serine/threonine-protein kinase 2 (RIPK2, Homo sapiens, UniProt O43353)", "read-out": "cell-free assay", "IC50": "1.71 µM"}
{"Compound": "O=c1cc(-c2ccc(O)cc2)oc2cc(O)c([C@@H]3O[C@H](CO)[C@@H](O)[C@H](O)[C@H]3O)c(O)c12", "target": "MAOA", "read-out": "enzyme activity", "mode": "inhibitor", "IC50": "25.8 µM"}
{"Compound": "O=C(Nc1ccc([N+](=O)[O-])cc1[N+](=O)[O-])c1ccccc1", "target": "MAOA", "read-out": "enzyme activity", "mode": "inhibitor", "IC50": "0.126 µM"}
{"Compound": "COc1cc(C[C@H]2C(=O)OC[C@@H]2Cc2ccc(OC)c(OC)c2)ccc1O", "target": "High affinity 3',5'-cyclic-AMP phosphodiesterase 7A (PDE7A, Homo sapiens, UniProt Q13946)", "read-out": "enzyme activity", "mode": "inhibitor", "IC50": "> 20 µM"}
{"Compound": "C#CCOc1ccc(/C=C/C(=O)N2CCC(Cc3ccccc3)CC2)cc1OC", "target": "MAOA", "read-out": "enzyme activity", "mode": "inhibitor", "method": "fluorescence", "IC50": "45.2 µM"}
